Shown are actives, neighbours in structure and some others; about 3.7% of the full set was active somewhere.
KCNQ1 act – potentiators or activators of KCNQ1 channel, primary screen, cell-based, thallium flux, high-throughput; B-score at 10 µM; AID 2648, 2010; CHO-K1 KCNQ1, thallium flux FluxOR fluorescence; active compounds read high; Potassium voltage-gated channel subfamily KQT member 1 (Homo sapiens), P51787; 310,000 tested, 0.35% active;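 active = fluorescence ratio B-score, a plate-corrected score, at least three library SD, with initial intensity B-score within 5 SD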
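assay system = CHO-K1 cells stably expressing KCNQ1 | medium = assay buffer, equal DMSO in all wells | timing = 37 °C overnight plating, 90-min dark dye load, 20-min compound pretreatment | measured by = kinetic FluxOR thallium fluorescence, 10-s 1-Hz baseline, 110-s post-stimulus read | measure = fluorescence change relative to baseline, converted to B score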
Kir21 inh – inhibitors of mouse Kir2.1 inward-rectifier potassium channel; HEK293-Kir2.1, FluxOR thallium flux fluorescence; active compounds read low; B-score at 10 µM; 310,000 tested, 0.85% active; AID 1672, 2009;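 active = fluorescence ratio B-score at or below minus 3 SD of library scores, with starting-brightness B-score within 2 SD, cut at about -4.2 in these data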;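 also: channel flux triggered by added potassium and thallium sulfate stimulus; B-score of peak minus minimum fluorescence over baseline after thallium stimulus; more negative B-score means stronger Kir2.1 block with less thallium influx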
KCNK3 block – human KCNK3 channel inhibitors, primary screen, CHO cells, FluxOR thallium flux, B-score; Potassium channel subfamily K member 3 (Homo sapiens), O14649; FluxOR fluorescence; active compounds read low; B-score at 10 µM; 340,000 tested, 0.84% active; AID 602410, 2012;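 active = B-score under library mean minus 4 SD, starting fluorescence ratio at most library mean plus 5 SD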;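 also: more negative B-score means stronger inhibition of thallium flux through KCNK3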
KCNQ1 block – inhibitors of human KCNQ1 channel, primary screen, cell-based, thallium flux, high-throughput; CHO-K1 KCNQ1, FluxOR thallium flux fluorescence; active compounds read high; B-score at 10 µM; 310,000 tested, 1.3% active;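 active = compounds whose thallium flux B-score, printed positive for inhibition, exceeds three library SD while starting fluorescence stays within three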;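 also: channel opened by potassium depolarization with thallium stimulus after 20 min compound exposure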
KCNK9 inh – KCNK9 potassium channel inhibitors, primary screen, HEK293 cells, thallium flux; Potassium channel subfamily K member 9 (Homo sapiens), Q9NPC2; FluxOR thallium flux fluorescence; active compounds read low; B-score at 10 µM; 310,000 tested, 1.2% active; AID 488922, 2010;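 active = ratio B-score over 3 SD below the library mean, with starting fluorescence within 5 SD of its mean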;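 also: negative B-score means less thallium flux so channel inhibition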
Target sequence (Q9NPC2 whole entry, looked up): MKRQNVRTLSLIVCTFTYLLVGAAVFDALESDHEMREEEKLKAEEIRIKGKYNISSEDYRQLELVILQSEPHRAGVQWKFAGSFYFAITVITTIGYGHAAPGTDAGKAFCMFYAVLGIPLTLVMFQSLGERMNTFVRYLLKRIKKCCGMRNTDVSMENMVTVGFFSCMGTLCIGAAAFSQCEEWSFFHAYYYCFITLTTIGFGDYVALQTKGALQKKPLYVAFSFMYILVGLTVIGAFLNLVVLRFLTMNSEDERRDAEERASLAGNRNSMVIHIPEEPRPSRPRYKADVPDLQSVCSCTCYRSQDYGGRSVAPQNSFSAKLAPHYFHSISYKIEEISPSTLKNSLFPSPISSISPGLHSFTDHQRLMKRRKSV
hERG rescue – hERG rescue from dofetilide block, primary screen, cell-based, CHO-hERG, FluxOR thallium flux, dofetilide IC70; dofetilide IC70 present; AID 1511, 2009; Voltage-gated inwardly rectifying potassium channel KCNH2 (Homo sapiens), Q12809; 310,000 tested, 0.51% active; activation (rescue from dofetilide block), less the hit threshold, % at 10 µM;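 active = activation above the mean of controls blocked by dofetilide plus 5 SD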;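 also: thallium influx through hERG after potassium depolarization seen as dye fluorescence rise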
An asterisk follows results filed as active.

For CCOc1ccccc1CN1C2CCC1CC(c1ccc(C)cc1)C2 (centres undefined) the results were KCNQ1 act inactive, Kir21 inh -0.46, KCNK3 block inactive, KCNQ1 block 12*, KCNK9 inh inactive and hERG rescue -12.0.
Screening CC/C(=C\C=C\[C@@H]1C=C[C@@H]2CCC[C@H]2[C@@H]1C(=O)c1ccc[nH]1)[C@@H]1O[C@@H]([C@@H](C)C(=O)O)CC[C@@H]1C returned KCNQ1 act 38*, Kir21 inh -0.5, KCNQ1 block inactive, KCNK9 inh inactive and hERG rescue 74.2*.
For O=c1[nH]c(=O)n(-c2ccc(F)cc2)c(O)c1/C=C1\C=Nc2ccccc21 the results were KCNQ1 act inactive, Kir21 inh 0.48, KCNK3 block inactive, KCNQ1 block 9*, KCNK9 inh inactive and hERG rescue -8.5.
Screening CC(=O)O[C@H]1CCC2C3CC[C@H]4[C@@H](O)[C@H](O)CC[C@]4(C)C3CC[C@@]21C (some centres undefined) returned KCNK3 block inactive.
For O=C(CF)NC(NC(=S)Nc1cccc([N+](=O)[O-])c1)C(Cl)(Cl)Cl (centres undefined) the results were KCNQ1 act inactive, Kir21 inh 0.47, KCNK3 block inactive, KCNQ1 block 6*, KCNK9 inh inactive and hERG rescue -15.0.
`CC(NCc1ccc(Cl)cc1Cl)C(O)c1ccccc1` (centres undefined) gave KCNQ1 act inactive, Kir21 inh -10.4*, KCNK3 block inactive, KCNQ1 block inactive, KCNK9 inh inactive and hERG rescue -2.8.
CCCCCn1c(=O)c(C(=O)Nc2ccccc2N)c(O)c2ccccc21 was read as KCNQ1 act inactive, Kir21 inh 1.94, KCNK3 block inactive, KCNQ1 block inactive, KCNK9 inh inactive and hERG rescue -1.2.
`Cc1nc2ccccc2c(=O)n1-c1cc([N+](=O)[O-])cc([N+](=O)[O-])c1` gave KCNQ1 act inactive, Kir21 inh -0.08, KCNK3 block inactive, KCNQ1 block inactive, KCNK9 inh inactive and hERG rescue 4.7*.
`CCOc1ccccc1CNCCc1ccc2c(c1)OCO2` gave KCNQ1 act inactive, Kir21 inh -3.15, KCNK3 block inactive, KCNQ1 block inactive, KCNK9 inh inactive and hERG rescue -8.5.
`ClCCN(CCCl)c1ccc(-n2cnc3c(Cl)ncnc32)cc1` gave KCNK3 block inactive.
COc1ccc(CNCCc2c(C)[nH]c3ccc(OC(F)(F)F)cc23)c(OC)c1 was read as KCNQ1 act inactive, Kir21 inh -6.88*, KCNK3 block inactive, KCNQ1 block inactive, KCNK9 inh inactive and hERG rescue -20.5.
c1ccc(CNCCc2c[nH]c3ccccc23)cc1 was read as KCNQ1 act inactive, Kir21 inh -0.43, KCNK3 block inactive, KCNQ1 block inactive, KCNK9 inh inactive and hERG rescue -5.7.
`C(#CCN1CCOCC1)COCC#Cc1ccccc1` gave KCNQ1 act inactive, Kir21 inh -2.22, KCNK3 block inactive, KCNQ1 block inactive, KCNK9 inh inactive and hERG rescue 5.3*.
For COc1ccc2nc3c(C)n(C)ccc-3c2c1 the results were KCNK3 block inactive.
`O=C1NC(=O)C(C2CCCCCC2)C(=O)N1` gave KCNK3 block inactive.
For CC1(C)C(=O)CCC2C1=CCC1C2CCC2(C)C(O)CCC12 (centres undefined) the results were KCNK3 block inactive.
CCC1C2Cc3ccc(O)cc3C1(CC)CCN2C (centres undefined) was read as KCNK3 block inactive.
`CC(C)(O)C1C2OC(=O)C1C1(O)CC3OC34C(=O)OC2C14C` (centres undefined) gave KCNK3 block inactive.
For O=C(c1cc(F)ccc1F)C1CCCN(Cc2cc(Cl)ccc2O)C1 (centres undefined) the results were KCNQ1 act inactive, Kir21 inh -1.51, KCNK3 block inactive, KCNQ1 block 6*, KCNK9 inh inactive and hERG rescue -8.1.
For CCCCSC1=NN1c1nc(N)nc(C)c1CC the results were KCNQ1 act inactive, Kir21 inh -0.44, KCNK3 block inactive, KCNQ1 block inactive, KCNK9 inh inactive and hERG rescue -4.6.
`CC(NCc1ccc(Cl)cc1)C(O)c1ccccc1` (centres undefined) gave KCNQ1 act inactive, Kir21 inh -9.03*, KCNK3 block inactive, KCNQ1 block inactive, KCNK9 inh inactive and hERG rescue -1.5.
For c1ccc(-c2cc(-c3ccccc3)[n+](-c3ccccc3)c(-c3ccccc3)c2)cc1 the results were KCNQ1 act inactive, Kir21 inh -6.36*, KCNK3 block -10.2*, KCNQ1 block 13*, KCNK9 inh inactive and hERG rescue -35.3.
`Cc1ccc(C(=O)N2CC2C)cc1` (centres undefined) gave KCNK3 block inactive.
CC(C)(C)C1(CCO)C(=O)NC(=S)NC1=O was read as KCNK3 block inactive.
`Cc1[nH]n(-c2ccccc2)c(=O)c1C(c1ccc([N+](=O)[O-])cc1)c1c(C)[nH]n(-c2ccccc2)c1=O` gave KCNQ1 act inactive, Kir21 inh 0.2, KCNK3 block inactive, KCNQ1 block 7*, KCNK9 inh inactive and hERG rescue -8.4.
`C=CCn1c(O)c(/C=C2/C=c3ccccc3=N2)c(=O)[nH]c1=S` gave KCNQ1 act inactive, Kir21 inh -1.5, KCNK3 block inactive, KCNQ1 block inactive, KCNK9 inh inactive and hERG rescue 34.7*.
`CC(=O)OCC12CC(OC(=O)CC(C)C)C(C)=CC1OC1C(O)C(OC(C)=O)C2(C)C12CO2` (centres undefined) gave KCNK3 block inactive.
For C[n+]1c(-c2ccccc2)c2cc(N)ccc2c2ccc(N)cc21 the results were KCNQ1 act inactive, Kir21 inh 0.6, KCNK3 block inactive, KCNQ1 block inactive, KCNK9 inh inactive and hERG rescue -10.1.
Screening CC#CP(=O)(OCC)C(O)(c1ccccc1)C(F)(F)F (centres undefined) returned KCNQ1 act inactive, Kir21 inh -1.32, KCNK3 block inactive, KCNQ1 block inactive, KCNK9 inh inactive and hERG rescue -9.1.

Source: PubChem (Johns Hopkins Ion Channel Center)
